Most compounds without a hit are left out; they make up all but 12% or so of the library.
RAM inhibit – inhibitors of the yeast RAM network; hit rate 1.8% among 190,000; S. cerevisiae dse1pr::URA3 reporter, 5-FOA growth OD615, 2 d; analog-sensitive cbk1-as2 kinase mutant strain; inhibition, % at 50 µM; AID 868;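 active means inhibition above a set limit, 3 SD over mean compound inhibition, cut at about 8.4% in these data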;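 further: 0% = DMSO-only wells with no growth and 100% = 10 µM 1-NA-PP1 full growth; inhibition rescues growth on 5-FOA so higher OD means more RAM inhibition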
L major viab – reduces viability of Leishmania major promastigotes; resazurin fluorescence viability; inhibition, % at 10 µM; hit rate 9% among 200,000; AID 1063; in the data active means inhibition above about 50%;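 further: promastigotes grown with compound for 44 hours at 28 °C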
ABCG2 inh – inhibitors of human ABCG2 transporter, ABCB1 counter-screen; Q9UNQ0; IgMXP3 cells, JC-1 efflux, flow cytometry; inhibition, % at 6.6 µM; hit rate 0.1% among 190,000; AID 1325;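 active means inhibition above 80%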;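 further: 0% = DMSO and 100% = nicardipine control wells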
Target sequence (Q9UNQ0 whole entry, looked up): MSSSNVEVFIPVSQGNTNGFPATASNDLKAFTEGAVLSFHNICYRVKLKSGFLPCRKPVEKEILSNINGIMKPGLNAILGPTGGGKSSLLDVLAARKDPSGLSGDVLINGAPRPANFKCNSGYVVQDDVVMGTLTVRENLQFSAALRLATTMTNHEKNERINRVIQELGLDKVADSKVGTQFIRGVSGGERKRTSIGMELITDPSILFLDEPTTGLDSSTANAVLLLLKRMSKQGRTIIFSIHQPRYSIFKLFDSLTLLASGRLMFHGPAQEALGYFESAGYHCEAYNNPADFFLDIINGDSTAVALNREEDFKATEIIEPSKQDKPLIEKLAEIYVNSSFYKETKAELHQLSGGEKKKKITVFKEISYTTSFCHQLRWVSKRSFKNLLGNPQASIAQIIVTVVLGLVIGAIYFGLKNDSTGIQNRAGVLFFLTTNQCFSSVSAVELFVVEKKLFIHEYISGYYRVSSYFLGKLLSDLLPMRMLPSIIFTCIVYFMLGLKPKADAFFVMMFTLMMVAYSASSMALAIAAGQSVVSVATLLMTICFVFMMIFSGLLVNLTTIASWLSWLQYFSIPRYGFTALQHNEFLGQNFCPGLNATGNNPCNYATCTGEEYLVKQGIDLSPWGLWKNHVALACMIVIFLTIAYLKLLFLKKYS
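Times: 10 min at 25 °C | Test system: Two drug-resistant human cell lines, ABCG2 and ABCB1 | Quantity: 3 million cells/mL final, two lines in 1:1 ratio | Signal: Flow cytometry, 530 nm JC-1 signal | Dosing: Compound at 6.6 µM | Controls: Nicardipine and DMSO wells | Reagent: JC-1 as fluorescent efflux pump substrate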
ABCB1 inh – inhibitors of human ABCB1 transporter, ABCG2 counter-screen | P08183 | CCRF-Adr cells, JC-1 efflux, flow cytometry | inhibition, % at 6.6 µM | hit rate 0.067% among 190,000; in the data active means inhibition above about 40%;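 further: 0% = vehicle and 100% = reference inhibitor; higher value means more JC-1 retained so stronger ABCB1 efflux block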
WT yeast gro inh – growth inhibition of WT yeast, mitochondrial fusion screen; mitochondrial fusion phenotypic screen, WT strain; AID 1362; hit rate 2.1% among 190,000; inhibition, % at 10 µM; in the data active means inhibition above about 58%; tested in S. cerevisiae
Starred values were filed as active, the others as inactive; nt = no result given.

SMILES | RAM inhibit | L major viab | ABCG2 inh | ABCB1 inh | WT yeast gro inh
CCN(CC)CCCOC(=O)C1(c2ccccc2)CCCC1 | 1.0 | 99.1* | 1.2 | 0.1 | 1.0
CCc1c(C(C)O)oc2ccc3c(C)cc(=O)oc3c12 (stereo not drawn) | 0.5 | 0.8 | 2.0 | 0.4 | 5.3
CC1CCCC/C1=N\Nc1ccc(S(N)(=O)=O)cc1[N+](=O)[O-] (stereo not drawn) | 1.9 | 7.9 | 4.1 | 0.3 | 6.0
COC(=O)C1=C(C(=O)OC)C(c2cc(Br)ccc2O)c2sc(=O)[nH]c2S1 (stereo not drawn) | 0.7 | 65.4* | 1.7 | nt | 18.7
CCOc1ccccc1NC(=O)CSc1nnc(-c2ccco2)n1Cc1ccco1 | -0.2 | 12.7 | 8.1 | 2.3 | 14.8
O=C(NC1CCCCC1)C1CC=CCC1C(=O)OCC(Cl)=C(Cl)Cl (stereo not drawn) | 1.0 | 11.0 | 0.2 | 0.1 | 2.4
O=C(NCCSc1ccc(Cl)cc1)c1ccc(CN2CCOCC2)cc1 | 0.8 | 38.2 | 0.9 | 0.1 | -19.6
O=[N+]([O-])c1cc(C(F)(F)F)cc([N+](=O)[O-])c1N1CCCNCC1 | 3.0 | 3.2 | 0.4 | 0.6 | -6.9
CN(C)S(=O)(=O)c1cc(NC(=O)CN2CCN(c3ccccc3F)CC2)ccc1Cl | 0.4 | 3.0 | 1.0 | 0.8 | 24.4
CCOC(=O)CN(C(=O)c1ccccc1)c1ccccc1C | 2.3 | 7.2 | 0.6 | 0.4 | 7.5
CC(C)CN(C(=O)c1cc2ccccc2o1)c1c(N)n(CC(C)C)c(=O)[nH]c1=O | 2.7 | -6.9 | 9.3 | 0.4 | -3.5
CCC(C)n1c(-c2cccs2)nc2nc3ccccc3nc21 (stereo not drawn) | 0.7 | 67.0* | 9.5 | 0.7 | -0.5
Cc1ccc(Nc2c(-c3ccccn3)nc3ccc(C)cn23)cc1 | 0.8 | 100.5* | 9.0 | 0.9 | 70.5
CC(C)(C)c1ccc(C(=O)O)c(C(=O)c2ccccc2)c1 | -0.1 | -8.9 | 0.1 | 0.3 | -8.6
CN1CCN(S(=O)(=O)c2ccc(N3CCc4ccccc4C3)nc2)CC1 | -0.5 | 94.5* | 0.0 | 0.5 | -19.8
O=C(COc1ccc(Cl)cc1Cl)N1CCCN(C(=O)COc2ccc(Cl)cc2Cl)CC1 | 3.3 | 97.4* | 24.8 | 5.5 | 75.9*
COc1ccc(C(c2c(C)[nH]n(C(N)=S)c2=O)C(C#N)C#N)cc1 (stereo not drawn) | -1.3 | 93.5* | -0.6 | -0.1 | 0.6
Cc1ccc(O)c(/C=N/NC(=O)c2[nH]ncc2Br)c1 | 1.0 | 97.5* | 1.8 | -0.2 | -5.4
O=C(CSc1nnc(Cc2ccccc2)o1)Nc1ccc2c(c1)OCO2 | 4.7 | 3.9 | 9.1 | 1.6 | -40.0
Cc1cc(Nc2nc(Cl)c(Cl)cc2Cl)n(-c2ccccc2)n1 | 5.3 | 4.2 | 21.1 | 0.7 | 65.3*
Cc1cc(C(=O)N/N=C/c2cccs2)n[nH]1 | -0.2 | 2.5 | 3.3 | 0.1 | 7.2
Fc1ccc(CSc2ncnc3scc(-c4ccccc4)c23)cc1 | 10.3* | 6.2 | 9.3 | 0.8 | 40.3
Cc1nc2ccc(NC(=O)N(C)c3ccccc3)cc2s1 | 0.3 | -5.5 | -4.1 | 0.2 | 0.1
CC(C)CC(c1nnnn1Cc1cccs1)N1CCN(c2nc3ccccc3s2)CC1 (stereo not drawn) | 6.3 | 97.8* | 27.6 | 8.0 | -0.1
COc1cccc(C2CC(C(F)(F)F)n3nc(C(=O)Nc4c(C)n(C)n(-c5ccccc5)c4=O)cc3N2)c1 (stereo not drawn) | 3.3 | -10.4 | 5.6 | 0.1 | -8.5
SMILES | RAM inhibit | L major viab | ABCG2 inh | ABCB1 inh | WT yeast gro inh
C(=C\c1ccccc1)/C=N/Nc1nc2ccccc2[nH]1 | -0.5 | 37.5 | -0.2 | -0.3 | 52.8
Cc1ccc(O)c(/C=N/NC(=O)C2=NNC(c3ccccc3)(c3ccccc3)C2)c1 | 1.4 | 100.0* | 0.0 | -1.2 | -1.2
CCCOc1ccc(OCCNC2CCCC2)cc1 | -0.3 | 94.2* | 2.2 | 0.4 | 23.7
c1cc(CNC2C3CC4CC(C3)CC2C4)ccn1 (stereo not drawn) | 1.1 | 82.8* | 4.5 | 0.2 | -9.3
Cc1cc(C)n(CC(O)Cn2c3ccc(Cl)cc3c3cc(Cl)ccc32)c(=O)n1 (stereo not drawn) | 1.3 | 17.1 | 1.5 | 0.3 | 96.8*
Cc1nc(Nc2ccc(Cl)cc2Cl)sc1C(=O)Nc1ccccc1 | 0.5 | -4.1 | 13.3 | 0.5 | 71.0*
CCOc1cc(C2/C(=C(/O)c3ccc(OC(C)C)cc3)C(=O)C(=O)N2CCCOC)ccc1O (stereo not drawn) | 8.5* | -6.9 | 2.8 | 0.8 | 2.0
C(=C\c1ccccc1)/CN1CCN(Cc2nc(Cc3ccccc3)no2)CC1 | 5.7 | 79.7* | 2.0 | 1.1 | 20.9
O=C(Nc1ccccc1F)c1ccc(CSc2ccccc2)o1 | 2.6 | -4.7 | 22.1 | -0.5 | 39.8
O=C(O)/C=C/c1cnc2ccccc2c1 | 0.5 | -1.5 | -0.2 | -0.2 | -5.2
COc1cc(NC(=O)C2=C(N3CCOCC3)/C(=C\c3ccc(N(C)C)cc3)CCC2)cc(OC)c1OC | 2.0 | 98.0* | -19.2 | -0.8 | -1.6
O=C(Nc1nnc(-c2ccc(Cl)cc2)o1)C1CCCCC1 | nt | nt | nt | nt | 15.8
CCCNC(=S)Nc1c(C)n(C)n(-c2ccccc2)c1=O | 1.3 | -4.3 | 12.3 | -0.2 | 1.5
CCOC(=O)c1[nH]cnc1C(=O)Nc1cccc(Cl)c1 | 1.6 | 10.4 | 0.3 | -0.3 | -10.1
CCCCn1c(NC(=S)Nc2ccccc2)nc2ccccc21 | 3.9 | 80.0* | -5.0 | -0.6 | 5.7
COc1cc2c(C#N)c(N3CCCCC3)nc(N)c2c(N)n1 | -0.4 | 25.0 | 0.0 | 0.1 | 14.8
O=[N+]([O-])c1cc(S(=O)(=O)NCCN2CCOCC2)ccc1Sc1nnnn1-c1ccccc1 | 1.7 | 85.8* | 6.5 | 0.5 | 6.8
CC(=O)N(Cc1ccccc1)c1nc(-c2ccccc2)cs1 | 5.2 | 2.6 | 0.9 | 0.3 | 31.0
COc1nnc(-c2ccc(N3CCCCC3)c(NC(C)=O)c2)c2ccccc12 | 0.6 | 3.9 | 1.8 | 0.5 | -1.3
CCOc1ccc(C2c3c(oc4ccccc4c3=O)C(=O)N2c2ccc(C)cn2)cc1OC (stereo not drawn) | 5.6 | 79.8* | 19.3 | 9.2 | 19.8
O=C(N/N=C/c1c(O)ccc2ccccc12)c1[nH]ncc1Br | 2.9 | 99.8* | -2.2 | -0.8 | 4.5
CC(CCc1ccccc1)NC(=O)CCNC(=O)Cn1ccc2ccccc2c1=O (stereo not drawn) | 2.4 | -4.8 | 1.4 | 0.6 | -4.4
Cc1ccc(-n2c(SCC3CNC(=O)O3)nnc2-c2ccccc2)cc1C (stereo not drawn) | 4.3 | 0.6 | 8.0 | 0.7 | -10.6
CCOC(=O)c1[nH]c2ccc(F)cc2c1NC(=O)CN1CCc2cc(OC)c(OC)cc2C1 | 1.2 | -0.3 | 4.7 | 1.1 | -11.6
CC(=O)Nc1ccc(Nc2cc(C)nc3c(-c4ccc(Cl)cc4)c(C)nn23)cc1 | 2.6 | 93.3* | 1.4 | 0.7 | 14.3
SMILES | RAM inhibit | L major viab | ABCG2 inh | ABCB1 inh | WT yeast gro inh
Cc1ccc(C(=O)c2coc3cc([N+](=O)[O-])c(O)c([N+](=O)[O-])c23)cc1 | 6.3 | -12.3 | 9.5 | -0.9 | -27.1
CC1CC(C)CN(c2cc3c(cc2[N+](=O)[O-])C(=O)N(c2ccccc2)C3=O)C1 (stereo not drawn) | 3.1 | 84.9* | 5.9 | -0.2 | 1.6
O=C(O)c1sc2cc(C(F)(F)F)cnc2c1-c1ccccn1 | 1.2 | -6.5 | 1.6 | 0.2 | 1.4
Cc1ccccc1-n1c(SCc2csc(Nc3ccccc3)n2)nnc1-c1cccnc1 | 1.5 | 64.7* | 19.5 | 10.9 | 23.7
COC(=O)c1ccc2nc(C)cc(Nc3ccc(N(C)C)cc3)c2c1 | 0.8 | 67.2* | 9.6 | 1.7 | 10.7
O=C(/C=C/c1ccccc1)Nc1nnc(-c2ccco2)o1 | 0.6 | 65.1* | -1.8 | -1.2 | -3.4

Compound activity: PubChem, several laboratories
